Results taken from ChEMBL document CHEMBL5154645, “Potent Anti-SARS-CoV-2 Activity by the Natural Product Gallinamide A and Analogues via Inhibition of Cathepsin L” (J Med Chem, 2022).
Active and inactive are the calls of the source. The rule behind the calls is not given here.

How the values were obtained:
Vero C1008 = experiment: Cytotoxicity against cells African green monkey Vero E6 cells incubated for 24 to 72 hrs by alamar blue assay; type: toxicity, cell-based; details: chlorocebus sabaeus, time 24-72 hrs
Method in brief: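 VeroE6 cells in DMEM with 10% FCS were seeded at 5 × 10^4 per well. After adherence, cells were given varying compound concentrations for 24 or 72 h at 37 °C, 5% CO2. Alamar Blue HS was added for a further 2–4 h. Viability was read as fluorescence at ex/em 560/590 nm.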

SARS-CoV-2 [1] = experiment: Antiviral activity against SARS-CoV-2 infected in African green monkey Vero E6 cells assessed as inhibition of viral infection pre incubated for 30 minutes followed by viral infection and measured after 72 hrs by Nucblue dye based fluorometric analysis; type: functional, organism-based; details: Severe acute respiratory syndrome coronavirus 2, Vero C1008
Procathepsin L [2] = target: T1, Procathepsin L (Homo sapiens, UniProt P07711); experiment: Inhibition of human recombinant Cathepsin L assessed as Apparent inhibition constant using Z-FR-AMC as substrate […] by fluorometric assay; details: read-out: Ki(app)
Target sequence in this assay (P07711 whole entry): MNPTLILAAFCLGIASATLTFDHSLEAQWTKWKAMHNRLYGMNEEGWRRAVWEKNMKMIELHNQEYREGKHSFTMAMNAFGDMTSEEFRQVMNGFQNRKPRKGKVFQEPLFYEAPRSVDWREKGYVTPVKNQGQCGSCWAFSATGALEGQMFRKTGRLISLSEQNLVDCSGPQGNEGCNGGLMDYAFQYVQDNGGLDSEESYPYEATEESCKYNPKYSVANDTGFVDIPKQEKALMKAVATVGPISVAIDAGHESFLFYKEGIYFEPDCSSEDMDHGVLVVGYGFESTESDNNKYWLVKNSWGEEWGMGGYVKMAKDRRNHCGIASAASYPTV

Cathepsin S = Cathepsin S (Homo sapiens, UniProt P25774); experiment: Inhibition of human recombinant Cathepsin S assessed remaining activity using Z-FR-AMC as substrate incubated for 30 mins by fluorometric assay
Method in brief: (§1)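 Recombinant human cathepsins: L, B, V and K at 1.11 nM, S at 4.44 nM. Each was preincubated 30 min at 25 °C with 3333 to 0.006 nM compound. Z-FR-AMC was added at 40 μM final. AMC release rate over 0–30 min was compared with DMSO (ex/em 360/460). IC50 from four technical replicates.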

Procathepsin L [3] = target: T1, Procathepsin L; experiment: Inhibition of human recombinant Cathepsin L assessed as Kinact using Z-FR-AMC as substrate inubated for 30 mins by fluorometric assay
Method in brief: (§2)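 Human CatL, human CatB or mouse CatL at 1 nM, at 25 °C in pH 5.5 Na acetate/DTT/EDTA/NaCl buffer. Reactions held 40 μM Z-FR-AMC and 555.56 to 0.01 nM compound, in quadruplicate. Product formation was measured at 6 min intervals for 1 h and normalized to DMSO wells. kobs came from inactivation curves. kinact and KIapp were obtained by nonlinear regression of kobs = kinact[I]/(KIapp + [I]); their ratio was then calculated.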
Target sequence in this assay (P07711 114-333 limits assumed): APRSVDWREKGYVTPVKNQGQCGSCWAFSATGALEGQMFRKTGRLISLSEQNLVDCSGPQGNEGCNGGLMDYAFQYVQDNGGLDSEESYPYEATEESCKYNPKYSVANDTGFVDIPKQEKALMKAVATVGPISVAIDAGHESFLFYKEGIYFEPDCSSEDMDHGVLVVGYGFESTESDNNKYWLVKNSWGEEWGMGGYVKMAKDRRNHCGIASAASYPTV

Cathepsin B [4] = target: T2, Cathepsin B (Homo sapiens, UniProt P07858); experiment: Inhibition of human recombinant Cathepsin B assessed as Apparent inhibition constant using Z-FR-AMC as substrate inubated for 30 mins by fluorometric assay; details: read-out: Ki(app); method in brief: as §2
Procathepsin L [5] = target: T1, Procathepsin L; experiment: Inhibition of human recombinant Cathepsin L assessed as ratio of Kinact/Kiapp using Z-FR-AMC as substrate inubated for 30 mins by fluorometric assay
Target sequence in this assay (P07711 114-333 limits assumed): as above

[6] = target: T3, Procathepsin L (Mus musculus) (UniProt P06797); experiment: Inhibition of mouse Cathepsin L assessed as ratio of Kinact/Kiapp using Z-FR-AMC as substrate inubated for 30 mins by fluorometric assay; method in brief: as §2
T3 sequence (whole entry): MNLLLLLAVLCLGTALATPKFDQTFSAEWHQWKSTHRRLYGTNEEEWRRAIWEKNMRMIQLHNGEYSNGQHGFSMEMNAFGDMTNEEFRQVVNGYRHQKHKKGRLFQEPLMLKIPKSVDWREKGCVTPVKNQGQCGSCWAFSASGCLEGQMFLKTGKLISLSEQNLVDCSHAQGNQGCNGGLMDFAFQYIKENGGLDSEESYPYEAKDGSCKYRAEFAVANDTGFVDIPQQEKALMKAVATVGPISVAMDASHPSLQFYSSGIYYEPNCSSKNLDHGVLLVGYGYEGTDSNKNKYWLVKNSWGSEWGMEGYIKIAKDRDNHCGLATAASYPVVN

Cathepsin B [7] = target: T2, Cathepsin B; experiment: Inhibition of human recombinant Cathepsin B assessed as Kinact using Z-FR-AMC as substrate inubated for 30 mins by fluorometric assay
Cathepsin K = target: T4, Cathepsin K (Homo sapiens, UniProt P43235); experiment: Inhibition of human recombinant Cathepsin K assessed remaining activity using Z-FR-AMC as substrate incubated for 30 mins by fluorometric assay; method in brief: as §1
T4 sequence (P43235 whole entry): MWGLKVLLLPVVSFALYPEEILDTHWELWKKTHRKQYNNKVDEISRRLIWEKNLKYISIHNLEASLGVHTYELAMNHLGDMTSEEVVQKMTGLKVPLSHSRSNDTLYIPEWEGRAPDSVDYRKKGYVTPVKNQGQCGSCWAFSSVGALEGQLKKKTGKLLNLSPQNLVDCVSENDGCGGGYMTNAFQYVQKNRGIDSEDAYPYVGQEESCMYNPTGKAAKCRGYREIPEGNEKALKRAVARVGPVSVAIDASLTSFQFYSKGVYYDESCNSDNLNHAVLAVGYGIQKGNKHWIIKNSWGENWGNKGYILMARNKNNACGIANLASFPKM

Cathepsin B [8] = target: T2, Cathepsin B; experiment: Inhibition of human recombinant Cathepsin B assessed as ratio of Kinact/Kiapp using Z-FR-AMC as substrate inubated for 30 mins by fluorometric assay; method in brief: as §2
[9] = target: T3, Procathepsin L (Mus musculus); experiment: Inhibition of mouse Cathepsin L assessed as Kinact using Z-FR-AMC as substrate inubated for 30 mins by fluorometric assay; method in brief: as §2
Cathepsin B [10] = target: T2, Cathepsin B; experiment: Inhibition of human recombinant Cathepsin B assessed remaining activity using Z-FR-AMC as substrate incubated for 30 mins by fluorometric assay; method in brief: as §1
Cathepsin L2 = target: T5, Cathepsin L2 (Homo sapiens, UniProt O60911); experiment: Inhibition of human recombinant Cathepsin V assessed remaining activity using Z-FR-AMC as substrate incubated for 30 mins by fluorometric assay; method in brief: as §1
T5 sequence (O60911 whole entry): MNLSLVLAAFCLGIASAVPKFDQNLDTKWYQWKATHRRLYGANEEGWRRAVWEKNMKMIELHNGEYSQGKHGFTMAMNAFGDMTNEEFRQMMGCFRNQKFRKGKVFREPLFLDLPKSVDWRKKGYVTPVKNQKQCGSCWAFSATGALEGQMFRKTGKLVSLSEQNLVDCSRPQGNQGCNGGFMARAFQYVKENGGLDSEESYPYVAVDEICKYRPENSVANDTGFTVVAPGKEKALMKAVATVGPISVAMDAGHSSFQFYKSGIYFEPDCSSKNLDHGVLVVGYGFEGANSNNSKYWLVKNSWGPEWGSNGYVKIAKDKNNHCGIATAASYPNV

Procathepsin L [11] = target: T6, Procathepsin L (Mus musculus, UniProt P06797); experiment: Inhibition of mouse Cathepsin L assessed as Apparent inhibition constant using Z-FR-AMC as substrate inubated for 30 mins by fluorometric assay; details: read-out: Ki(app); method in brief: as §2
T6 sequence (P06797 whole entry): T3 sequence (whole entry)

Cathepsin B [12] = target: T2, Cathepsin B; experiment: Inhibition of recombinant human Cathepsin B expressed in huamn A549 using Z-Phe-Arg-AMC as substrate incubated for 30 mins by fluorometric assay
Method in brief: (§3)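 VeroE6 or A549 cells were lysed by sonication in 50 mM MES pH 6.0 with AEBSF, pepstatin A, EDTA and DTT; protein was quantified by BCA. An equal volume of 50 μM Z-Phe-Arg-AMC was then added. Activity was normalized to 0.2% DMSO wells.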

SARS-CoV-2 [13] = experiment: Synergistic antiviral activity against SARS-CoV-2 infected in human HEK293 cells expressing TMPRSS2 as inhibition of viral entry in presence of Na-famostat mesylate; type: functional, organism-based; details: Severe acute respiratory syndrome coronavirus 2
SARS-CoV-2 [14] = experiment: Antiviral activity against SARS-CoV-2 infected in human HEK293 cells expressing TMPRSS2 as inhibition of viral entry; type: functional, organism-based; details: Severe acute respiratory syndrome coronavirus 2
SARS-CoV-2 [15] = experiment: Antiviral activity against SARS-CoV-2 infected in Vero E6 cells assessed as inhibition of viral entry at 0.5 uM and measured after 24 hrs post infection by Alexa Fluor 488 and Hoechst dye based fluorescence microscopy; type: functional, organism-based; details: Severe acute respiratory syndrome coronavirus 2
Cathepsin B [16] = target: T2, Cathepsin B; experiment: Inhibition of recombinant human Cathepsin B in African green monkey Vero E6 using Z-Phe-Arg-AMC as substrate for 30 mins by fluorometric assay; type: cell-based; method in brief: as §3
SARS-CoV-2 [17] = experiment: Anti viral activity against SARS-CoV-2 infected in African green monkey veroE6 assessed as reduction in viral load; type: functional, Severe acute respiratory syndrome coronavirus 2, Vero E6
Procathepsin L [18] = target: T1, Procathepsin L; experiment: Inhibition of recombinant human Cathepsin L in African green monkey Vero E6 at 20 uM using Z-Phe-Arg-AMC as substrate for 30 mins by fluorometric assay; type: cell-based; method in brief: as §3
Target sequence in this assay (P07711 114-333 limits assumed): as the sequence (P07711 114-333 limits assumed) above

SARS-CoV-2 [19] = experiment: Antiviral activity against SARS-CoV-2 infected in human MRC5 cells expressing ACE2/TMPRSS2 assessed as inhibition of viral entry at 32 uM; type: functional, organism-based; details: Severe acute respiratory syndrome coronavirus 2
Procathepsin L [20] = target: T1, Procathepsin L; experiment: Binding affinity to Cathepsin L in African green monkey VeroE6 cell lysates assessed as covalent adducts by quantitative mass spectrometry; type: subcellular; details: Vero E6
Method in brief: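 VeroE6 cells at 80–90% confluence were treated with 10 μM compound for 1 h in triplicate, washed with DPBS, and lysed in 4% sodium deoxycholate buffer. Lysates were digested to peptides and analysed by nanoflow LC-MS/MS. Covalent CatL adducts were identified by targeted MS/MS at 1% FDR.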
Target sequence in this assay (P07711 114-333 limits assumed): as the sequence (P07711 114-333 limits assumed) above

SARS-CoV-2 [21] = experiment: Antiviral activity against SARS-CoV-2 infected in African green monkey Vero E6 cells assessed as inhibition of viral entry at 0.5 uM pretreated for 30 mins with cells followed by viral infection and measured after 24 hrs post infection by Alexa Fluor 488 and Hoechst dye based fluorescence microscopy; type: functional, organism-based; details: Severe acute respiratory syndrome coronavirus 2

Sequence of Cathepsin S (P25774 whole entry): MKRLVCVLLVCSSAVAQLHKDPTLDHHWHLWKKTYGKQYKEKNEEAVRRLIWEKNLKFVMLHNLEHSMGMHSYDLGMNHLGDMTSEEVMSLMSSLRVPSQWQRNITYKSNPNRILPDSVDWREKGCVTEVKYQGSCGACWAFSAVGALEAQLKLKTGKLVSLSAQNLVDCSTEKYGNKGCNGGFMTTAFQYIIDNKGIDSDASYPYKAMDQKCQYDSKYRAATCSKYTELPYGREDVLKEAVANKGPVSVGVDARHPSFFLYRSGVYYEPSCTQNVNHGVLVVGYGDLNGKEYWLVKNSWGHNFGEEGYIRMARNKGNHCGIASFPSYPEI

SMILES | CC50 (Vero C1008) [µM] | EC50 (SARS-CoV-2 [1]) [µM] | Ki (Procathepsin L [2]) [µM] | IC50 (Cathepsin S) [µM] | Kinact (Procathepsin L [3]) | Ki (Cathepsin B [4]) [µM] | Ratio (Procathepsin L [5]) | Ratio [6] | Kinact (Cathepsin B [7]) | IC50 (Cathepsin K) [µM] | Ratio (Cathepsin B [8]) | Kinact [9] | IC50 (Cathepsin B [10]) [µM] | IC50 (Cathepsin L2) [µM] | Ki (Procathepsin L [11]) [µM] | Activity (SARS-CoV-2 [19]) | further results
COC1=CC(=O)N(C(=O)/C=C/[C@H](C)NC(=O)[C@H](CC(C)C)NC(=O)[C@H](CC2CCCCC2)NC(=O)C2CCN(C)CC2)[C@H]1Cc1c[nH]c2ccccc12 | > 100 | 6.07 | 0.018 | 0.000304 | 3.47 10^-3/s | 0.861 | 1.93 10^5/s/M | 2.92 10^5/s/M | 2.09 10^-2/s | 0.000623 | 2.43 10^4/s/M | 8.56 10^-3/s | 0.000278 | 0.0206 | 0.0293 | – | –
CC[C@H](C)[C@@H](C(=O)O[C@@H](CC(C)C)C(=O)N[C@@H](CC(C)C)C(=O)N[C@@H](C)/C=C/C(=O)N1C(=O)C=C(OC)[C@@H]1C)N(C)C [GALLINAMIDE A] | > 100 | 0.028 | 0.00795 | 0.000367 | 4.75 10^-3/s | 0.117 | – | 1.07 10^6/s/M | 6.27 10^-4/s | 0.0796 | – | 5.69 10^-3/s | 0.00734 | 0.697 | 0.00529 | Active | inhibition (Cathepsin B [12]): Active; Activity (SARS-CoV-2 [13]): Active; Activity (SARS-CoV-2 [14]): Active; Activity (SARS-CoV-2 [15]): Active; inhibition (Cathepsin B [16]): Active; IC90 (SARS-CoV-2 [17]): 0.088 µM; inhibition (Procathepsin L [18]): Active; Activity (Procathepsin L [20]): Active; Activity (SARS-CoV-2 [21]): Active
COC1=CC(=O)N(C(=O)/C=C/[C@H](C)NC(=O)[C@H](CCc2ccccc2)NC(=O)[C@H](CC2CCCCC2)NC(=O)[C@H](C(C)C)N(C)C)[C@H]1Cc1c[nH]c2ccccc12 | > 100 | 0.168 | – | 0.0603 | 5.87 10^-3/s | 0.347 | 1.89 10^5/s/M | 1.36 10^5/s/M | 3.35 10^-3/s | 0.219 | 9.65 10^3/s/M | 2.24 10^-3/s | 0.0476 | 0.186 | 0.0165 | Active | –
